The source of these data is ChEMBL document CHEMBL1125756, “Synthesis and antiarrhythmic activity of alpha-[(diarylmethoxy)methyl]-1-piperidineethanols” (1991).

For assay [1], the system named is Canis familiaris. Put plainly: Percent of normal beats 1 hr after 5 mg/kg given over 5 min by i.v. infusion. The assay is classed as functional, Canis lupus familiaris. To be noted: route intravenous. The procedure, abridged:
(§1)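 Coronary-artery-ligated dogs with ventricular arrhythmias received 5 mg/kg iv in 10–20 mL isotonic saline, infused over 5 min. Limb lead II ECG was monitored continuously for up to 6 h or until activity ended. Percent normal sinus beats was scored at control, end of dose, 20 min and 1 h. Results are mean ± SEM for n≥3 and mean ± SD for n=2.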

Assay [2] concerns Canis familiaris. Put plainly: Percent of normal beats after 5 mg/kg given over 5 min by i.v. infusion. As to conditions: route intravenous. The assay is classed as functional, Canis lupus familiaris. The method, boiled down:
as §1

The subject of assay [3] is Canis familiaris. Put plainly: Activity rating following 5 mg/kg i.v. administration. To be noted: route intravenous.
The test system of assay [4] is Canis familiaris. Put plainly: Percent of normal beats 20 min after 5 mg/kg given over 5 min by i.v. infusion. The assay is classed as functional, Canis lupus familiaris. To be noted: route intravenous. The method, boiled down:
as §1

Assay [5] relates to Canis familiaris. Put plainly: Degree of tachycardia in conscious normal dogs. The assay is classed as functional, Canis lupus familiaris. The procedure, abridged: (§2)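 Conscious normal dogs, trained to sit quietly while sling-restrained, received 5 mg/kg iv over 5 min, as in the ligated-dog protocol. Heart rate came from continuous limb lead II ECG at control, end of dose, 20 min and 1 h. Dogs above 140 beats/min were followed until the rate fell to 140. Degree was graded severe ≥200, moderate 160–199, slight <160 with a rise ≥20, none ≤20 change. Duration was graded long >2 h, moderate 0.5–2 h, short <0.5 h.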

Assay [6] has as its system Canis familiaris. Put plainly: […] 20 min after a dose of 5 mg/kg given intravenously over a 5-min period in normal dogs. The assay is classed as functional, Canis lupus familiaris. To be noted: route intravenous.
The test system of assay [7] is Canis familiaris. Put plainly: […] 1 h after a dose of 5 mg/kg given intravenously over a 5-min period in normal dogs. In kind it is functional, Canis lupus familiaris. As to conditions: route intravenous.
Assay [8] has as its system Canis familiaris. Put plainly: […] at the end of the dose.(5 mg/kg was given intravenously over a 5-min period in normal dogs.). The assay is classed as functional, Canis lupus familiaris.
The test system of assay [9] is Canis familiaris. Put plainly: Period of tachycardiac effect in conscious normal dogs; 0.5-2. The assay is classed as functional, Canis lupus familiaris. The method, boiled down:
as §2

The subject of assay [10] is Canis familiaris. Put plainly: Degree of tachycardia in conscious normal dogs; 160-199. The assay is classed as functional, Canis lupus familiaris. The procedure, abridged:
(§3)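 Conscious normal dogs, trained to sit quietly while sling restrained, were given 5 mg/kg iv as an infusion over 5 min in isotonic saline. Heart rate came from continuous limb lead II ECG during a control period, at end of dose, and at 20 min and 1 h. Degree bands were ≥200, 160–199, and <160 beats/min after a rise of ≥20. Duration bands were >2 h, 0.5–2 h and <0.5 h. Two dogs were used.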

In assay [11] the test system is Canis familiaris. Put plainly: Period of tachycardiac effect in conscious normal dogs. In kind it is functional, Canis lupus familiaris. The method, boiled down: as §3
The test system of assay [12] is Canis familiaris. Put plainly: […] 1 h after a dose of 5 mg/kg given intravenously over a 5-min period […]. The assay is classed as functional, Canis lupus familiaris. As to conditions: route intravenous. The procedure, abridged:
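Dogs with coronary artery ligation and ventricular arrhythmia received 5 mg/kg iv in 10–20 mL isotonic saline, infused over 5 min. Limb lead II ECG was monitored continuously for up to 6 h. Percent normal sinus beats was scored at control, at end of dose, and at 20 min and 1 h. Values are mean ± SEM for three or more animals and mean ± SD for two.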

Assay [13] has as its system Canis familiaris. Put plainly: Degree of tachycardiac effect in conscious normal dogs.

Regarding `Cc1ccccc1C(OCC(O)CN1CCCCC1)c1ccccc1C.O=C(O)C(=O)O` (configuration not stated), the values for the Normal beats with Canis familiaris [1], in the assay with Canis familiaris [2] and with Canis familiaris [4] were 16%, 79% and 31%, respectively. The same compound gave an Activity rating with Canis familiaris [3] of 21.
Take `Cc1ccccc1C(OCC(O)CN1CCCCC1C)c1ccccc1C.O=C(O)C(=O)O` (configuration not stated): the Normal beats is on record as 24% in the assay with Canis familiaris [1], 49% with Canis familiaris [2] and 44% in the assay on Canis familiaris [4]. Moreover, the Activity rating in the assay with Canis familiaris [3] is 36.
As to `CC1CCC(C)N1CC(O)COC(c1ccccc1)c1ccccc1` (configuration not stated), the Normal beats in the assay on Canis familiaris [1] came out at 12%; with Canis familiaris [2], 96%; in the assay on Canis familiaris [4], 39%. In the assay with Canis familiaris [3], this compound returned an Activity rating of 36. The Rating with Canis familiaris [5] was <160 beats min-1; in the assay on Canis familiaris [9], 0.5 h. Moreover, the figures for the Heart rate in the assay on Canis familiaris [6], with Canis familiaris [7] and in the assay on Canis familiaris [8] were 117 beats min-1, 102 beats min-1 and 140 beats min-1, respectively.
For `C[N+](C)(C)CC(O)COC(c1ccccc1)c1ccccc1` (configuration not stated), the results for the Normal beats in the assay on Canis familiaris [1], with Canis familiaris [2] and in the assay with Canis familiaris [4] were 0%, 52% and 1%, respectively. The compound also came in with an Activity rating in the assay with Canis familiaris [3] of 9. The Rating in the assay on Canis familiaris [5] was >200 beats min-1; in the assay with Canis familiaris [9] it was 0.5 h. In addition, the figures for the Heart rate in the assay on Canis familiaris [6], in the assay with Canis familiaris [7] and with Canis familiaris [8] were 135 beats min-1, 118 beats min-1 and 242 beats min-1, respectively.
In the case of `CC1CCCC(C)[N+]1(C)CC(O)COC(c1ccccc1)c1ccccc1.[Cl-]` (configuration not stated), the Normal beats amounted to 28% with Canis familiaris [1], 15% in the assay on Canis familiaris [2] and 33% in the assay with Canis familiaris [4]. In addition, the Activity rating in the assay with Canis familiaris [3] was 15. Also, the Rating was 160 beats min-1 in the assay on Canis familiaris [10] and <0.5 h in the assay on Canis familiaris [11]. Further, the results for the Heart rate in the assay with Canis familiaris [6], in the assay with Canis familiaris [7] and with Canis familiaris [8] were 152 beats min-1, 101 beats min-1 and 167 beats min-1, respectively.
As to `CC(OCC(O)CN1C(C)CCCC1C)c1ccccc1` (configuration not stated), the Normal beats with Canis familiaris [1] came to 11%; in the assay on Canis familiaris [2], 62%; with Canis familiaris [4] it was 16%. Besides, in the assay with Canis familiaris [3], the Activity rating amounted to 13. The Rating was <160 beats min-1 in the assay on Canis familiaris [5] and >2 h with Canis familiaris [11]. Besides, the results for the Heart rate with Canis familiaris [6], in the assay with Canis familiaris [7] and in the assay on Canis familiaris [8] were 101 beats min-1, 144 beats min-1 and 156 beats min-1, respectively.
As for `CC1CCCC(C)N1CC(O)CSC(c1ccccc1)c1ccccc1` (configuration not stated), the Normal beats is given as 42% with Canis familiaris [1], 95% with Canis familiaris [2] and 49% with Canis familiaris [4]. Moreover, the Activity rating with Canis familiaris [3] turned out to be 51. For the same compound, the Rating in the assay with Canis familiaris [10] was 160 beats min-1; in the assay with Canis familiaris [11], <0.5 h. The Heart rate in the assay on Canis familiaris [6] worked out at 148 beats min-1; with Canis familiaris [8], 185 beats min-1; with Canis familiaris [12] it was 148 beats min-1.
In the case of `Cc1ccccc1C(OCC(O)CN1C(C)CCCC1C)c1ccccc1` (configuration not stated), the Normal beats with Canis familiaris [1] was determined as 81%; with Canis familiaris [2] it was 87%; in the assay with Canis familiaris [4], 71%. The same compound yielded an Activity rating in the assay with Canis familiaris [3] of 68. The Rating in the assay with Canis familiaris [10] worked out at 160 beats min-1; in the assay with Canis familiaris [9], 0.5 h. Moreover, the results for the Heart rate with Canis familiaris [6], in the assay with Canis familiaris [7] and in the assay on Canis familiaris [8] were 153 beats min-1, 134 beats min-1 and 153 beats min-1, respectively.
Take `CC1CCCC(C)N1CC(O)COC(c1ccccc1)c1ccccc1` (configuration not stated): the Normal beats in the assay with Canis familiaris [1] is reported as 53%; in the assay on Canis familiaris [2] it was 88%; with Canis familiaris [4], 67%. In the assay on Canis familiaris [3], this compound had an Activity rating of 56. Further, the Rating was 160 beats min-1 with Canis familiaris [10] and 0.5 h in the assay on Canis familiaris [9]. Moreover, the results for the Heart rate in the assay on Canis familiaris [6], in the assay on Canis familiaris [7] and in the assay on Canis familiaris [8] were 171 beats min-1, 150 beats min-1 and 172 beats min-1, respectively.
For `Cc1ccccc1C(OCC(O)CN1C(C)CCCC1C)c1ccccc1C` (configuration not stated), the Normal beats with Canis familiaris [1] is 50%; in the assay on Canis familiaris [2], 87%; in the assay with Canis familiaris [4], 68%. Also, the Activity rating with Canis familiaris [3] is 51. Moreover, the figures for the Rating with Canis familiaris [5] and in the assay on Canis familiaris [11] were <160 beats min-1 and <0.5 h, respectively. Also, the Heart rate was 113 beats min-1 in the assay on Canis familiaris [6], 142 beats min-1 in the assay with Canis familiaris [7] and 153 beats min-1 with Canis familiaris [8].
Turning to `Cc1cccc(C)c1C(OCC(O)CN1C(C)CCCC1C)c1c(C)cccc1C` (configuration not stated), the Normal beats was determined as 54% in the assay with Canis familiaris [1], 49% in the assay with Canis familiaris [2] and 76% in the assay on Canis familiaris [4]. The compound further displayed an Activity rating in the assay with Canis familiaris [3] of 47.
On to `COc1ccccc1C(OCC(O)CN1C(C)CCCC1C)c1ccccc1OC` (configuration not stated), for which the Normal beats is on record as 33% in the assay with Canis familiaris [1], 100% in the assay with Canis familiaris [2] and 62% in the assay with Canis familiaris [4]. Also, the Activity rating in the assay with Canis familiaris [3] stood at 57. Moreover, the values for the Rating with Canis familiaris [5] and in the assay with Canis familiaris [11] were >200 beats min-1 and >2 h, respectively. For the same compound, the Heart rate with Canis familiaris [6] worked out at 232 beats min-1; in the assay with Canis familiaris [7], 232 beats min-1; in the assay on Canis familiaris [8], 234 beats min-1.
`Cc1cccc(C)c1C(OCC(O)CN1C(C)CCCC1C)c1ccccc1` (configuration not stated): the Normal beats came out at 16% in the assay on Canis familiaris [1], 60% with Canis familiaris [2] and 19% in the assay on Canis familiaris [4]. The Activity rating in the assay with Canis familiaris [3] came to 8.
On the same counts, the results for `CCN(CC)CC(=O)Nc1c(C)cccc1C.Cl` are 9%, 86%, 23% and 20.
As for `CN(C)CC(O)COC(c1ccccc1)c1ccccc1.Cl` (configuration not stated), the values for the Normal beats in the assay on Canis familiaris [1], with Canis familiaris [2] and in the assay on Canis familiaris [4] were 15%, 61% and 25%, respectively. This compound also had an Activity rating in the assay with Canis familiaris [3] of 19. Further, the Heart rate in the assay on Canis familiaris [6] was determined as 115 beats min-1; with Canis familiaris [7], 110 beats min-1; in the assay with Canis familiaris [8] it was 121 beats min-1. In addition, the Rating with Canis familiaris [13] is < 20 beats min-1.
For the compound `CC1CCCC(C)N1CC(O)CNC(c1ccccc1)c1ccccc1.Cl.Cl` (configuration not stated), the Normal beats worked out at 30% with Canis familiaris [1], 92% in the assay on Canis familiaris [2] and 47% in the assay with Canis familiaris [4]. In addition, the Activity rating in the assay with Canis familiaris [3] was 44. Also, the values for the Rating with Canis familiaris [5] and with Canis familiaris [11] were <160 beats min-1 and <0.5 h, respectively. Moreover, the Heart rate with Canis familiaris [6] came to 132 beats min-1; in the assay with Canis familiaris [7], 122 beats min-1; in the assay on Canis familiaris [8], 141 beats min-1.
With `CCN(CC)CCNC(=O)c1ccc(N)cc1.Cl` [PROCAINAMIDE HYDROCHLORIDE], the Normal beats was 34% with Canis familiaris [1], 72% with Canis familiaris [2] and 66% in the assay on Canis familiaris [4]. Also, the Activity rating in the assay on Canis familiaris [3] came out at 52.
